Test results reported in ChEMBL document CHEMBL4359856, “Strategies to develop selective CB2 receptor agonists from indole carboxamide synthetic cannabinoids” (Eur J Med Chem, 2019).

Assays:
[1] = target: T1, Cannabinoid receptor 1 (Homo sapiens, UniProt P21554); test: Agonist activity at human CB1 receptor expressed in AtT-20 cells measured every 2 secs for 2 mins by FLIPR assay; format: cell-based
Method in brief: (§1)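 After vehicle subtraction, the change was taken as % of baseline. The final DMSO concentration was ≤0.1%. EC50 came from four-parameter concentration–response fits. Each experiment was run in duplicate, with at least three independent experiments; values are mean ± SEM.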

[2] = target: T1, Cannabinoid receptor 1; test: Agonist activity at human CB1 receptor expressed in AtT-20 cells at 1 uM measured every 2 secs for 2 mins by FLIPR assay relative to control; format: cell-based; method in brief: as §1
[3] = target: T2, Cannabinoid receptor 2 (Homo sapiens, UniProt P34972); test: Agonist activity at human CB2 receptor expressed in AtT-20 cells measured every 2 secs for 2 mins by FLIPR assay; format: cell-based; method in brief: as §1
T2 sequence (P34972 whole entry): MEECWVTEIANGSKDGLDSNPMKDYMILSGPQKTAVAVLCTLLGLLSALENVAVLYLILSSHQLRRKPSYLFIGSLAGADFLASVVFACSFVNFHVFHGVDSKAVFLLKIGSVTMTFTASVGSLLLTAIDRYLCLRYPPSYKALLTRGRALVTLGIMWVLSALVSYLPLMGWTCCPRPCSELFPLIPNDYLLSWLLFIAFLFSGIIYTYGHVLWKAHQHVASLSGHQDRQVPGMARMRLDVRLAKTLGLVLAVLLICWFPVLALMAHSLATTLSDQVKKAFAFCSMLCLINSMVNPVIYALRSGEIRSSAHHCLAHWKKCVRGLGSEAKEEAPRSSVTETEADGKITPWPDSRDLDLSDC

[4] = target: T2, Cannabinoid receptor 2; test: Agonist activity at human CB2 receptor expressed in AtT-20 cells at 1 uM measured every 2 secs for 2 mins by FLIPR assay relative to control; format: cell-based
Method in brief: as §1, with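 “In AtT-20 cells stably expressing human CB1 or CB2, membrane-potential dye fluorescence (530/565 nm) was recorded at 37 °C. After” for “After”, “fits. […]” for “fits.”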

[5] = Selectivity index, ratio of EC50 for human CB1 receptor expressed in AtT-20 cells to EC50 for human CB2 receptor expressed in AtT-20 cells
[6] = target: T1, Cannabinoid receptor 1; test: Agonist activity at human CB1 receptor expressed in AtT-20 cells at 10 uM measured every 2 secs for 2 mins by FLIPR assay relative to control; format: cell-based; settings: read-out: Activity
[7] = target: T2, Cannabinoid receptor 2; test: Agonist activity at human CB2 receptor expressed in AtT-20 cells at 10 uM measured every 2 secs for 2 mins by FLIPR assay relative to control; format: cell-based

T1 sequence (P21554 whole entry): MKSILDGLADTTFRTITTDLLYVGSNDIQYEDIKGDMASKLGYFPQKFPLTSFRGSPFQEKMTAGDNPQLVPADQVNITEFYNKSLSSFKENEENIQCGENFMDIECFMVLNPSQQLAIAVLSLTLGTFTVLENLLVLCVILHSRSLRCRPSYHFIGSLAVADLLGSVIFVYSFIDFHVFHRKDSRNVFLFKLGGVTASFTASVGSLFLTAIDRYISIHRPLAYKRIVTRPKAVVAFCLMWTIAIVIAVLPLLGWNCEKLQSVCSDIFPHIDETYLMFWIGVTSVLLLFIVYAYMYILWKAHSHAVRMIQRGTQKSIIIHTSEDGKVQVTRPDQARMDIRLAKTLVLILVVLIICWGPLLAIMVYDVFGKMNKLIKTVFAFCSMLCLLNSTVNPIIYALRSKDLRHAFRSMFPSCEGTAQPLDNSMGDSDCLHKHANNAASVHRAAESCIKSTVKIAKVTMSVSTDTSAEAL

Row | Structure (SMILES) | EC50 [1] [nM] | Emax at 1 µM [2] [%] | EC50 [3] [nM] | Emax [4] [%] | Ratio EC50 [5] | activity at 10 µM [6] [%] | Activity [7] [%]
1 | CCCCCn1nc(C(=O)NC23CC4CC(CC(C4)C2)C3)c2cccnc21 | 824 | 97 | 122 | 104 | 7 | – | –
2 | CCCCCn1c(C(=O)N[C@H](C(=O)OC)C(C)(C)C)cc2ccccc21 | – | – | – | – | – | < 50 | –
3 | CCCCCn1c(C(=O)NC23CC4CC(CC(C4)C2)C3)cc2ccccc21 | – | – | – | – | – | < 50 | –
4 | CCCCCn1c(C(=O)N[C@H](C(=O)OC)C(C)C)cc2ccccc21 | – | – | 713 | 74 | – | < 50 | –
5 | CC(C)(NC(=O)c1cc2ccccc2n1CCCCCO)c1ccccc1 | – | – | 217 | 88 | – | < 50 | –
6 | CCCCCn1cc(C(=O)NC23CC4CC(CC(C4)C2)C3)c2ccccc21 | 74 | 108 | 96 | 85 | – | – | –
7 | COC(=O)[C@@H](NC(=O)c1cc2ccccc2n1CCCCCO)C(C)C | – | – | – | – | – | < 50 | < 50
8 | CCCCCn1c(C(=O)N[C@H](C(N)=O)C(C)C)cc2ccccc21 | – | – | 741 | 74 | – | < 50 | –
9 | CCCCCn1c(C(=O)NC(C)(C)c2ccccc2)cc2ccccc21 | – | – | – | – | – | < 50 | –
10 | CCCCCn1c(C(=O)NC23CC4CC(CC(C4)C2)C3)cc2cccnc21 | – | – | – | – | – | < 50 | < 50
11 | CC(C)[C@H](NC(=O)c1cc2ccccc2n1CCCCCO)C(N)=O | – | – | – | – | – | < 50 | < 50
12 | CCCCCn1cccc2c(C(=O)NC34CC5CC(CC(C5)C3)C4)cnc1-2 | – | – | – | – | – | < 50 | < 50
13 | CCCCCn1cc(C(=O)N[C@H](C(=O)OC)C(C)C)c2cccnc21 | 56 | 97 | 15 | 98 | – | – | –
14 | CC(C)(C)[C@H](NC(=O)c1cc2ccccc2n1CCCCCO)C(N)=O | – | – | – | – | – | < 50 | –
15 | CC(C)(C)[C@H](NC(=O)c1cc2ccccc2n1CCCCC(F)F)C(N)=O | – | – | 5460 | 128 | – | < 50 | –
16 | O=C(NC12CC3CC(CC(C3)C1)C2)c1cn(CCCCCO)c2ncccc12 | > 10000 | – | 49 | 93 | – | < 50 | –
17 | CCCCCn1cc(C(=O)NC23CC4CC(CC(C4)C2)C3)c2cccnc21 | 152 | 75 | 43 | 101 | 3.5 | – | –
18 | CCCCCn1cc(C(=O)N[C@H](C(N)=O)C(C)(C)C)c2cccnc21 | 4 | 110 | 5 | 94 | – | – | –
19 | CCCCCn1cc(C(=O)N[C@H](C(=O)OC)C(C)(C)C)c2cccnc21 | 1.7 | 103 | 4.3 | 102 | – | – | –
20 | COC(=O)[C@@H](NC(=O)c1cn(CCCCCO)c2ncccc12)C(C)(C)C | 234 | 99 | 19 | 96 | – | – | –
21 | CCCCCn1c(C(=O)N[C@H](C(N)=O)C(C)(C)C)cc2ccccc21 | > 10000 | – | 189 | 73 | – | < 50 | –
22 | CCCCCn1cc(C(=O)NC(C)(C)c2ccccc2)c2cccnc21 | 35 | 106 | 104 | 96 | – | – | –
23 | CCCCCCC(C)(C)c1ccc([C@@H]2C[C@H](O)CC[C@H]2CCCO)c(O)c1 | – | – | – | 106 | – | – | –
24 | CC(C)(NC(=O)c1cn(CCCCCO)c2ncccc12)c1ccccc1 | 466 | 110 | 152 | 95 | – | – | –
25 | CC(C)(C)[C@H](NC(=O)c1cn(CCCCCO)c2ncccc12)C(N)=O | 491 | 98 | 50 | 96 | – | – | –
26 | CCCCCn1cc(C(=O)N[C@H](C(N)=O)C(C)C)c2cccnc21 | 121 | 117 | 58 | 103 | – | – | –
27 | COC(=O)[C@@H](NC(=O)c1cc2ccccc2n1CCCCCO)C(C)(C)C | – | – | – | – | – | < 50 | < 50
